Calls of active or inactive are those of the source. The rule behind the calls is not given here.
How the values were obtained:
[1] = test system: Hepatitis C virus; assay: Antiviral activity against HCV infected in human HuH7 cells assessed as inhibition of viral replication at 10 uM by RT-PCR analysis; type: functional, Hepacivirus hominis; conditions: Huh-7
How it was run: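 Huh7 cells carrying a subgenomic HCV replicon, with compounds tested at 10 μM. HCV RNA and ribosomal RNA were extracted and amplified together, so cytotoxicity was read at the same time as replicon inhibition.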

[2] = test system: Huh-7; assay: Cytotoxicity against human HuH7 cells assessed as rRNA level at 10 uM; type: cell-based; conditions: huh-7, 10 µM
How it was run: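 Huh7 cells carrying a subgenomic HCV replicon were given compound at 10 μM. Cytotoxicity was measured alongside anti-HCV activity by extracting and amplifying ribosomal RNA together with HCV RNA.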

[3] = test system: Human immunodeficiency virus 1; assay: Antiviral activity against HIV1 LAI infected in human peripheral blood mononuclear cells assessed as inhibition of viral replication after 5 days by quantitative RT-PCR analysis; type: functional, organism-based; conditions: Human immunodeficiency virus 1, LAI, 120 h
How it was run: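 Primary human PBM cells were infected with HIV-1 LAI, and AZT was run as the positive standard.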

[4] = Cytotoxicity against human PBMC after 5 days; type: cell-based
[5] = (§1) Cytotoxicity against human CEM after 5 days; type: cell-based, CCRF-CEM; conditions: CEM cells (CCRF-CEM)
[6] = Cytotoxicity against african green monkey Vero after 5 days; type: cell-based; conditions: chlorocebus sabaeus, Vero cells
[7] = test system: CCRF-CEM; assay: as §1; type: cell-based; conditions: ccrf-cem, 120 h
[8] = test system: Hepatitis C virus; assay: Antiviral activity against HCV infected in human HuH7 cells assessed as inhibition of viral replication by RT-PCR analysis; type: functional, organism-based, Hepacivirus hominis; conditions: Huh-7
How it was run: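 Subgenomic HCV replicon system in Huh7 cells. HCV RNA and ribosomal RNA were both extracted and amplified, with the rRNA signal giving cytotoxicity at the same time as antiviral activity.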

[9] = Chemical stability of the compound in phosphate buffer at pH 7.4 assessed as formation of complex mixture product after 3 days; type: physicochemical; conditions: pH 7.4, 72 h
[10] = molecular target: T1, Adenosine deaminase (Homo sapiens) (UniProt P00813); assay: Activity at adenosine deaminase assessed as nitrogen to oxygen transformation
T1 sequence (whole entry): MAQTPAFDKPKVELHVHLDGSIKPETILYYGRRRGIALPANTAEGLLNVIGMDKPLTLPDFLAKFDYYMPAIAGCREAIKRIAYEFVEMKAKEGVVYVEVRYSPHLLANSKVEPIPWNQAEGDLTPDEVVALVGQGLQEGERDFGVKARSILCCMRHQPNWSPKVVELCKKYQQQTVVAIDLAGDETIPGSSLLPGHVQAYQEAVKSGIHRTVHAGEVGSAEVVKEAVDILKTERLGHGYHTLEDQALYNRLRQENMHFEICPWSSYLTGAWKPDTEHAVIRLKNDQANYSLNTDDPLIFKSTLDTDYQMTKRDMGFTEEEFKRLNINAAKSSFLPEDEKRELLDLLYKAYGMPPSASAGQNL

[11] = molecular target: T1, Adenosine deaminase (Homo sapiens); assay: Activity at adenosine deaminase
How it was run: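 ADA inhibition assay: 140 μM adenosine (final) with 0.01 units adenosine deaminase in 50 mM potassium phosphate, pH 7.4; compounds at 10 μM. Absorbance at 265 nm followed over four minutes. Inhibition judged from the change in slope relative to no-compound control, with a slope nearing zero indicating inhibition.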

Compound | inhibition at 10 µM [1] | Activity [2] | EC50 [3] | EC90 [3] | CC50 at 120 h [4] | CC50 at 120 h [5] | CC50 at 120 h [6] | CC50 [7] | EC50 [8] | Stability [9] | Activity [10] | Activity [11]
Cc1nc(N)nc2c1ncn2[C@@H]1O[C@H](CO)[C@@H](O)[C@@]1(C)O | 0% | 0% | 70 µM | > 100 µM | > 100 µM | 13 µM | > 100 µM | – | – | – | – | –
COc1nc(Cl)nc2c1ncn2[C@@H]1O[C@H](CO)[C@@H](O)[C@@]1(C)O | 14% | 9.8% | > 100 µM | > 100 µM | > 100 µM | > 100 µM | > 100 µM | – | – | – | – | –
CCOC(=O)[C@H](C)NP(=O)(OC[C@H]1O[C@@H](n2cnc3c(C)nc(N)nc32)[C@](C)(O)[C@@H]1O)Oc1ccccc1 (some centres undefined) | 0% | 0% | 68 µM | > 100 µM | > 100 µM | > 100 µM | > 100 µM | – | – | – | – | –
C[C@@]1(OC(=O)c2ccccc2)[C@H](OC(=O)c2ccccc2)[C@@H](COC(=O)c2ccccc2)O[C@H]1n1cnc2c(Cl)nc(NO)nc21 | 100% | 100% | 17 µM | 65 µM | 43 µM | – | > 100 µM | 7.3 µM | – | – | – | –
C[C@@]1(O)[C@H](O)[C@@H](CO)O[C@H]1n1cnc2c(N)nc(NN)nc21 | 85% | 7% | > 100 µM | > 100 µM | > 100 µM | > 100 µM | > 100 µM | – | 6 µM | Unstable | – | –
CCOP(=O)(OCC)c1nc(N)nc2c1ncn2[C@@H]1O[C@H](CO)[C@@H](O)[C@@]1(C)O | 19% | 15% | > 100 µM | > 100 µM | > 100 µM | > 100 µM | > 100 µM | – | – | – | inactive | –
C[C@@]1(O)[C@H](O)[C@@H](CO)O[C@H]1n1cnc2c(=O)[nH]nc(N)c21 | 0% | 0% | > 100 µM | > 100 µM | > 100 µM | > 100 µM | > 100 µM | – | – | – | – | –
C[C@@]1(O)[C@H](O)[C@@H](CO)O[C@H]1n1cnc2c(N)nc(-n3ccnn3)nc21 | 0% | 0% | > 100 µM | > 100 µM | > 100 µM | > 100 µM | > 100 µM | – | – | – | inactive | Active
C[C@@]1(O)[C@H](O)[C@@H](CO)O[C@H]1n1cnc2c(N)n[nH]c(=O)c21 | 0% | 0% | > 100 µM | > 100 µM | > 100 µM | > 100 µM | > 100 µM | – | – | – | inactive | –
C[C@@]1(O)[C@H](O)[C@@H](CO)O[C@H]1n1cnc2c1nc(N)n1nc(-c3ccco3)nc21 | 0% | 0% | > 100 µM | > 100 µM | > 100 µM | > 100 µM | > 100 µM | – | – | – | – | –
C[C@@]1(O)[C@H](O)[C@@H](CO)O[C@H]1n1cnc2c(N)nc(Cl)nc21 | 0% | 5.8% | > 100 µM | > 100 µM | > 100 µM | > 100 µM | > 100 µM | – | – | – | – | –
C[C@@]1(O)[C@H](O)[C@@H](CO)O[C@H]1n1cnc(C(=O)NN)c1/C(N)=N/N | 0% | 9% | > 100 µM | > 100 µM | > 100 µM | > 100 µM | > 100 µM | – | – | – | – | –
C[C@@]1(O)[C@H](O)[C@@H](CO)O[C@H]1n1cnc2c(=N)n(N)[nH]c(=O)c21 | 0% | 0% | > 100 µM | > 100 µM | > 100 µM | > 100 µM | > 100 µM | – | – | – | – | –
C[C@@]1(OC(=O)c2ccccc2)[C@H](OC(=O)c2ccccc2)[C@@H](COC(=O)c2ccccc2)O[C@H]1n1cnc2c(N)nc(NO)nc21 | 66% | 76% | 8.7 µM | 42 µM | > 100 µM | 27 µM | 42 µM | – | – | – | – | –
CCOC(=O)[C@H](C)NP(=O)(OC[C@H]1O[C@@H](n2cnc3c(N)nc(NN)nc32)[C@](C)(O)[C@@H]1O)Oc1ccccc1 (some centres undefined) | – | – | – | – | – | – | – | – | 0.9 µM | – | – | –
CCOP(=O)(O)c1nc(N)nc2c1ncn2[C@@H]1O[C@H](CO)[C@@H](O)[C@@]1(C)O | 19% | 15% | > 100 µM | > 100 µM | > 100 µM | > 100 µM | > 100 µM | – | – | – | inactive | –
Cc1nc2c3ncn([C@@H]4O[C@H](CO)[C@@H](O)[C@@]4(C)O)c3nc(N)n2n1 | 0% | 0% | > 100 µM | > 100 µM | > 100 µM | > 100 µM | > 100 µM | – | – | – | – | –
C[C@@]1(O)[C@H](O)[C@@H](CO)O[C@H]1n1cnc2c(N)nc(N=[N+]=[N-])nc21 | 5.2% | 0% | > 100 µM | > 100 µM | > 100 µM | > 100 µM | > 100 µM | – | – | – | – | –
C[C@@]1(O)[C@H](O)[C@@H](CO)O[C@H]1n1cnc2c(N)nc(-n3cc([Si](C)(C)C)nn3)nc21 | 0% | 0% | > 100 µM | > 100 µM | > 100 µM | > 100 µM | > 100 µM | – | – | – | – | –
